Test results: PMC4734651 (MedChemComm, 2014)

What follows are molecules tested against TrkA (Homo sapiens, UniProt P04629) (assay: TrkA biochemical screening assay). Conditions: 39 compared with 26.
Procedure, shortened: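 5FAM-tagged TrkA peptide (1.5 μM final) and ATP (190 μM final) then added. Run to 10–20% conversion in no-inhibitor wells; no-enzyme blanks. Product/substrate peaks separated on chip; percent inhibition calculated.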

Chain of TrkA (P04629 33-796): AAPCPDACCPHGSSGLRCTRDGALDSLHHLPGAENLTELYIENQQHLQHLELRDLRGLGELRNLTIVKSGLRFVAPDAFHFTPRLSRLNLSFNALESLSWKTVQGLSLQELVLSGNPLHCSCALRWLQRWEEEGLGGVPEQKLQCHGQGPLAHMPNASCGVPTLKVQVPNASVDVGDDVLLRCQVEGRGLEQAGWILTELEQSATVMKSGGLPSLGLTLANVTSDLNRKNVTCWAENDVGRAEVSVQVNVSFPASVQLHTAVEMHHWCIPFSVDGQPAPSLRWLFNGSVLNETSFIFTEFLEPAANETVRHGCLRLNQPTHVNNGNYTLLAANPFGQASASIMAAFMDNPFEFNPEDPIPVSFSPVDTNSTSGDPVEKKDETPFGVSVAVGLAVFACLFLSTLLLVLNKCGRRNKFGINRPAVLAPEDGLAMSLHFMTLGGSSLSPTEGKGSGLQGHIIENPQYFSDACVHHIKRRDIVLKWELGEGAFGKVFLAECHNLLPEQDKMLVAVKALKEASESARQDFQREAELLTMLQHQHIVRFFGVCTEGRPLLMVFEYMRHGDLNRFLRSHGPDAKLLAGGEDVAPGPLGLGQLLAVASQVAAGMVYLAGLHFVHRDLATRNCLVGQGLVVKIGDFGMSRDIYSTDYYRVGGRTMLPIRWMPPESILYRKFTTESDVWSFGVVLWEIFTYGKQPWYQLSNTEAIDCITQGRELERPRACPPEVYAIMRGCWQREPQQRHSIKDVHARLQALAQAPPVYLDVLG

SMILES | increase in TrkA inhibition in comparison to 26
Cn1cc(-c2cncc(-c3ccc(NC(=O)Nc4cc(C(C)(C)C)on4)cc3)n2)cn1 [Compound 39] | ~ 5 fold

Same assay, conditions: chlorine at A-region derivatized, compared with 1a

SMILES | TrkA affinity increase relative to compound 1a [times]
COc1ccc(-c2cncc(Oc3cccc(NC(=O)Nc4cc(C(C)(C)C)on4)c3)n2)cc1 [Compound 9] | > 1000
CC(C)(C)c1cc(NC(=O)Nc2cccc(Oc3cncc(-c4ccsc4)n3)c2)no1 [Compound 15] | > 1000
CC(C)(C)c1cc(NC(=O)Nc2cccc(Oc3cncc(-c4ccc(S(C)(=O)=O)cc4)n3)c2)no1 [Compound 20] | > 1000
Cn1cc(-c2cncc(Oc3cccc(NC(=O)Nc4cc(C(C)(C)C)on4)c3)n2)cn1 [Compound 26] | > 1000
CC(C)(C)c1cc(NC(=O)Nc2cccc(Oc3cncc(-c4ccc(F)cc4)n3)c2)no1 [Compound 36] | > 1000

Same assay, conditions: qualitative statement

SMILES | TrkA activity (in words)
CC(C)(C)c1cc(NC(=O)Nc2cccc(Oc3cncc(Cl)n3)c2)no1 [Compound 1a] | not strongly active
CC(C)(C)c1ccc(NC(=O)Nc2cccc(Oc3cncc(-c4ccsc4)n3)c2)cc1 [Compound 13] | relatively inactive
CC(C)(C)c1cc(NC(=O)Nc2cccc(Oc3cncc(-c4ccsc4)n3)c2)on1 [Compound 14] | relatively inactive
Cn1nc(C(C)(C)C)cc1NC(=O)Nc1cccc(Oc2cncc(-c3ccsc3)n2)c1 [Compound 16] | relatively inactive
Cn1cc(-c2cncc(-c3ccc(NC(=O)Nc4cc(C(C)(C)C)on4)cc3)n2)cn1 [Compound 39] | far more potent than their ether linked counterparts
Cn1cc(-c2cncc(-c3ccc(NC(=O)Nc4cc(C(C)(C)C)nn4C)cc3)n2)cn1 [Compound 40] | far more potent than their ether linked counterparts

Same assay, conditions: read-out: %TrkA inhibition, 20 μM

SMILES | inhibition at 20 µM [%]
CC(C)(C)c1cc(NC(=O)Nc2ccc(-c3cncc(Cl)n3)cc2)no1 [Compound 38] | 41.4 ± 3.3
Cn1cc(-c2cncc(-c3ccc(NC(=O)Nc4cc(C(C)(C)C)on4)cc3)n2)cn1 [Compound 39] | 96.1 ± 2.3
